# Calls of active or inactive are those of the source. The rule behind the calls is not given here.
# Legend:
# [1] = target: T1, Bile acid receptor (Homo sapiens) (UniProt Q96RI1); assay: Agonist activity at GAL4-fused human FXR LBD expressed in human HepG2 cells up to 2 uM after 20 hrs by luciferase reporter gene assay; format: cell-based
# T1 sequence (whole entry): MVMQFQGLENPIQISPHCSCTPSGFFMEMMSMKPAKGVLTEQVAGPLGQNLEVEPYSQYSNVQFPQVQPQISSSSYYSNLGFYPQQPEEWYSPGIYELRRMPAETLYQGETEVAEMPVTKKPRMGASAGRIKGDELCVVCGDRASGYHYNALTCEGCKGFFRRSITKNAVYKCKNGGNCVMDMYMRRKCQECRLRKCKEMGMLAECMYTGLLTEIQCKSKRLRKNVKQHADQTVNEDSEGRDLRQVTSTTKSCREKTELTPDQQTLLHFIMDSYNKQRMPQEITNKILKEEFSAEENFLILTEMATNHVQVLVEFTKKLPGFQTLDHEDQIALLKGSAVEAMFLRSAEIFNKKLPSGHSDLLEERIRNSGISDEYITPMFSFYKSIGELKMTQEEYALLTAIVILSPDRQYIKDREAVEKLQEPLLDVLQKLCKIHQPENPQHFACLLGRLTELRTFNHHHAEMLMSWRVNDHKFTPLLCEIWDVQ
# Outline: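 HepG2 in MEM/10% FBS, calcium-phosphate co-transfection 24 h after seeding with GAL4-FXR-LBD (30 ng), pGAL5TKpGL3 luciferase reporter (100 ng) and pCMVβgal (250 ng); 4 h later, 20 h ligand exposure in triplicate. Luciferase normalized to β-galactosidase (ONPG); efficacy as % of maximal fold induction of chenodeoxycholic acid reference; tested up to 2 μM.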
# [2] = target: T2, Peroxisome proliferator-activated receptor gamma (Homo sapiens, UniProt P37231); assay: Transactivation of GAL4-fused human PPARgamma LBD expressed in human HepG2 cells after 20 hrs by luciferase reporter gene assay; format: cell-based
# T2 sequence (P37231 whole entry): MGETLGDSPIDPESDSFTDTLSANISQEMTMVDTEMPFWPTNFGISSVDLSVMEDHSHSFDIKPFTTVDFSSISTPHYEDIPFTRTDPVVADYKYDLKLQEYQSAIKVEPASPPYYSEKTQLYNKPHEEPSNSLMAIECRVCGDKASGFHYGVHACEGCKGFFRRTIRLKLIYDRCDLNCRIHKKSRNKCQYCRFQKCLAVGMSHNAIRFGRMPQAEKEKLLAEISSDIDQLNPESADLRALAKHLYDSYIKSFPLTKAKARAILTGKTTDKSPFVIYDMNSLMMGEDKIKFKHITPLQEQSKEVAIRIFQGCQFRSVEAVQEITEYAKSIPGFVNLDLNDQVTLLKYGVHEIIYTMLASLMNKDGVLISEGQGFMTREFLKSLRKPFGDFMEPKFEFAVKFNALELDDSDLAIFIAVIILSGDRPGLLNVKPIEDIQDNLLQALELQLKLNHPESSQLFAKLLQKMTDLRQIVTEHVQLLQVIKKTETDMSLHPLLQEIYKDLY
# [3] = target: T3, Peroxisome proliferator-activated receptor alpha (Homo sapiens, UniProt Q07869); assay: Transactivation of GAL4-fused human PPARalpa LBD expressed in human HepG2 cells after 20 hrs by luciferase reporter gene assay; format: cell-based
# T3 sequence (Q07869 whole entry): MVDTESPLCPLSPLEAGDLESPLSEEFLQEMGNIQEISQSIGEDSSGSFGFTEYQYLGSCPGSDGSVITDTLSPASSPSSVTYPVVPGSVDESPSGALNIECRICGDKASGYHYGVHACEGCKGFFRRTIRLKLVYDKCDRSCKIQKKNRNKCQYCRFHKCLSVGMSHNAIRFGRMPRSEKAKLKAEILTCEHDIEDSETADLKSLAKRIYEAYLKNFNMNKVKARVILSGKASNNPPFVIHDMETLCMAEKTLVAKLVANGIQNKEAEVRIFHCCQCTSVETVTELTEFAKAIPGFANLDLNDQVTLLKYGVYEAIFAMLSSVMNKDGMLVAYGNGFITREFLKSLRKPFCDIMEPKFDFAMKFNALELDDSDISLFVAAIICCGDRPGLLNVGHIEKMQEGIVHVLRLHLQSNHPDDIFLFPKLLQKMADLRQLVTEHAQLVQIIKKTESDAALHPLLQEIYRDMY
# HepG2 = assay: Cytotoxicity against human HepG2 cells at >2 uM; format: cell-based
# [4] = target: T2, Peroxisome proliferator-activated receptor gamma; assay: Binding affinity to PPARgamma (unknown origin) assessed as thermodynamic dissociation constant by SPR assay
# [5] = target: T2, Peroxisome proliferator-activated receptor gamma; assay: Binding affinity to PPARgamma (unknown origin) assessed as kinetic dissociation constant by SPR assay
# [6] = target: T3, Peroxisome proliferator-activated receptor alpha; assay: Binding affinity to PPARalpha (unknown origin) assessed as thermodynamic dissociation constant by SPR assay
# [7] = target: T4, Peroxisome proliferator-activated receptor delta (Homo sapiens, UniProt Q03181); assay: Binding affinity to PPARdelta (unknown origin) assessed as thermodynamic dissociation constant by SPR assay; settings: read-out: Kd
# T4 sequence (Q03181 whole entry): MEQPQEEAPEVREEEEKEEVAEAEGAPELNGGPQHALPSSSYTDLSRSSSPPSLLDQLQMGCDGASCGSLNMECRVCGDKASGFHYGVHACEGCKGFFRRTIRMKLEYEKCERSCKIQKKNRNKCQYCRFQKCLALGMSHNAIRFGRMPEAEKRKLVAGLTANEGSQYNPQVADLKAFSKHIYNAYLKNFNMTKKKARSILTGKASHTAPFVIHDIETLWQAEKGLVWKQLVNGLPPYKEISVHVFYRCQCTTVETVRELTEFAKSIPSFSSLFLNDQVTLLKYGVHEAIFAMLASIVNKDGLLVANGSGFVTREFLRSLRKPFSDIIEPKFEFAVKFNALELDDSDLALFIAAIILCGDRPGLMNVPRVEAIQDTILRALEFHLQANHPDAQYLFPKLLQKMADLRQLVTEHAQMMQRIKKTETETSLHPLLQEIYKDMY
# [8] = target: T3, Peroxisome proliferator-activated receptor alpha; assay: Binding affinity to PPARalpha (unknown origin) assessed as kinetic dissociation constant by SPR assay
# [9] = target: T4, Peroxisome proliferator-activated receptor delta; assay: Binding affinity to PPARdelta (unknown origin) assessed as kinetic dissociation constant by SPR assay
# [10] = target: T4, Peroxisome proliferator-activated receptor delta; assay: Transactivation of GAL4-fused human PPARdelta LBD expressed in human HepG2 cells after 20 hrs by luciferase reporter gene assay; format: cell-based
# Outline: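 HepG2 cells seeded 10⁵/well, transfected after 24 h by calcium phosphate with GAL4-PPARδ-LBD (30 ng), pGAL5TKpGL3 luciferase reporter (100 ng) and pCMVβgal (250 ng); 4 h later treated 20 h in triplicate with ligands up to 2 μM. Luciferase in cell extracts normalised to β-galactosidase (ONPG); efficacy as % of maximal fold induction of reference agonist L-165,041; experiments repeated at least twice.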
# [11] = target: T5, Peroxisome proliferator-activated receptor alpha (Homo sapiens) (UniProt Q07869); assay: Agonist activity at PPARalpha assessed as induction of positive regulatory loop based receptor transcriptional activation by measuring upregulation of PPARalpha protein expression level in human HepG2 cells at 1 uM after 48 hrs by Western blot method; format: cell-based
# T5 sequence (whole entry): T3 sequence (Q07869 whole entry)
# Outline: (§1)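 HepG2 serum-depleted 24 h, then treated 48 h with 1 μM compound (Wy-14,643 at 50 μM as reference). Nitrocellulose immunoblots probed for CAC, CPT1 or PPARα with β-actin loading control, chemiluminescent detection; band densitometry expressed as fold change versus untreated cells; three independent experiments.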
# HEK-293T = assay: Effect on p21waf1/cip1 protein expression in HEK293T cells at 10 uM after 48 hrs by Western blot method; format: cell-based; settings: human
# Outline: (§2)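 HT-29 or HEK293T cells in DMEM/10% FBS treated 48 h with 10 μM compound (DMSO vehicle, final below 0.1%). RIPA lysates (with protease inhibitors), 80 μg protein per lane immunoblotted for p21waf1/cip1 with β-actin loading control; densitometric p21/β-actin ratio, mean ± SD of at least three independent experiments.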
# [12] = target: T5, Peroxisome proliferator-activated receptor alpha (Homo sapiens); assay: Agonist activity at PPARalpha in human HepG2 cells assessed as increase in CPT1 mRNA level at 1 uM after 24 hrs by RT-PCR method; format: cell-based
# Outline: (§3)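 Serum-free HepG2 exposed 24 h to 1 μM test agent (Wy-14,643 reference at 50 μM). RNA extracted from 1x10⁶ cells; TaqMan real-time RT-PCR for CAC, CPT1 or PPARα, normalized to β-actin. Mean ± SD of three independent duplicate experiments; one-way ANOVA with Bonferroni test.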
# [13] = target: T5, Peroxisome proliferator-activated receptor alpha (Homo sapiens); assay: Agonist activity at PPARalpha assessed as induction of positive regulatory loop based receptor transcriptional activation by measuring upregulation of PPARalpha mRNA level in human HepG2 cells at 1 uM after 24 hrs by RT-PCR method; format: cell-based; outline: as §3
# HT-29 = assay: Growth inhibition of human HT-29 cells assessed as cell vitality up to 10 uM up to 72 hrs by hemocytometry relative to control; format: functional; parameters: scale not given: the % may be the effect or the level left
# Outline: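 Exponentially growing HT-29 colon adenocarcinoma cells (D-MEM, 10% FBS, 37 °C, 5% CO2) exposed to vehicle (DMSO, final <0.1%) or 1, 5 and 10 μM compound in 10% FBS medium for 24, 48 and 72 hs; cells washed, trypsinized and counted by Bürker hemocytometer, three counts per well. Viability relative to vehicle; mean ± SD of three independent experiments in duplicate.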
# [14] = target: T5, Peroxisome proliferator-activated receptor alpha (Homo sapiens); assay: Agonist activity at PPARalpha in human HepG2 cells assessed as increase in CAC protein expression level at 1 uM after 48 hrs by Western blot method; format: cell-based; outline: as §1
# [15] = target: T6, Peroxisome proliferator-activated receptor gamma (Homo sapiens) (UniProt P37231); assay: Agonist activity at PPARgamma in human HT-29 cells assessed as upregulation of p21waf1/cip1 protein expression at 10 uM after 48 hrs by Western blot method; format: cell-based; outline: as §2
# T6 sequence (whole entry): T2 sequence (P37231 whole entry)
# [16] = target: T6, Peroxisome proliferator-activated receptor gamma (Homo sapiens); assay: Agonist activity at PPARgamma in human HT-29 cells harboring APC mutant assessed as inhibition of Wnt/beta-catenin signaling pathway by measuring decrease in c-Myc level at 10 uM treated for 24 hrs by Western blot method; format: cell-based
# Outline: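 RIPA lysates, 80 μg protein immunoblotted for c-Myc with β-actin loading control; c-Myc/β-actin densitometry, mean ± SD of at least three independent experiments.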
# [17] = target: T5, Peroxisome proliferator-activated receptor alpha (Homo sapiens); assay: Agonist activity at PPARalpha in human HepG2 cells assessed as increase in mitochondrial mass at 1 uM by CellLight Mitochondria-GFP staining based fluorescent microscopic method relative to control; format: cell-based
# Outline: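 Serum-free HepG2 at 60% confluence transduced with Mitochondria-GFP BacMam 2.0 (50 particles/cell) and given 1 μM compound or 50 μM Wy-14,643 for 24 h. Imaged at 20x with GFP filters (ex 485/em 535 nm); separately, SDS/Tris pH 7.5 lysates read at ex 475, em 500-550 nm. Mean ± SD of three experiments, ANOVA/Bonferroni.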
# [18] = target: T5, Peroxisome proliferator-activated receptor alpha (Homo sapiens); assay: Agonist activity at PPARalpha in human HepG2 cells assessed as increase in CPT1 protein expression level at 1 uM after 48 hrs by Western blot method; format: cell-based; outline: as §1
# [19] = target: T5, Peroxisome proliferator-activated receptor alpha (Homo sapiens); assay: Agonist activity at PPARalpha in human HepG2 cells assessed as increase in CAC mRNA level at 1 uM after 24 hrs by RT-PCR method; format: cell-based; outline: as §3
compound,measurement,setting,value
CC(Oc1ccc(Cc2ccc(OCc3coc(-c4ccccc4)n3)cc2)cc1)C(=O)O (configuration not stated),Activity,[1],inactive
same,EC50,[2],0.29 µM
same,EC50,[3],0.039 µM
same,Activity,HepG2,Toxic
CCC(CC)(c1ccc(OCc2coc(-c3ccccc3)n2)cc1)c1ccc(OC(C)C(=O)O)cc1 (configuration not stated),Activity,[1],inactive
same,Activity,HepG2,Toxic
CCC(CC)(c1ccc(OCc2nc(-c3ccccc3)oc2C)cc1)c1ccc(OC(C)C(=O)O)cc1 (configuration not stated),Activity,[1],inactive
same,Activity,HepG2,Toxic
CCCc1c(OCCCOc2ccc(OCC(=O)O)cc2)ccc(C(C)=O)c1O,Kd,[4],Not Active
same,Kd,[5],Not Active
same,Kd,[6],Not Active
same,Kd,[7],0.0764 µM
same,Kd,[8],Not Active
same,Kd,[9],0.43 s⁻¹
same,EC50,[10],0.02 µM
CCC(CC)(c1ccc(OCc2coc(-c3c(Cl)cccc3Cl)n2)cc1)c1ccc(OC(C)C(=O)O)cc1 (configuration not stated),Activity,[1],inactive
same,Activity,HepG2,Toxic
CCC(CC)(c1ccc(OCc2nc(-c3c(Cl)cccc3Cl)oc2C)cc1)c1ccc(OC(C)C(=O)O)cc1 (configuration not stated),Activity,[1],inactive
same,Activity,HepG2,Toxic
Cc1oc(-c2ccccc2)nc1COc1ccc(Cc2ccc(OC(C)C(=O)O)cc2)cc1 (configuration not stated),Activity,[11],Active
same,Activity,HEK-293T,Non-Toxic
same,Activity,[12],Active
same,Activity,[13],Active
same,Activity,[1],inactive
same,Activity,HT-29,70%
same,Activity,[14],Active
same,Activity,[15],Active
same,EC50,[2],0.29 µM
same,EC50,[3],0.1 µM
same,Activity,[16],Active
same,Activity,[17],30%
same,Activity,[18],Active
same,Activity,HepG2,Toxic
same,Activity,[19],Active
CN(CCOc1ccc(CC2SC(=O)NC2=O)cc1)c1ccccn1 (configuration not stated) [ROSIGLITAZONE],Kd,[6],Not Active
same,Activity,HT-29,65%
same,Kd,[8],Not Active

# Source: ChEMBL document CHEMBL4007396, “New diphenylmethane derivatives as peroxisome proliferator-activated receptor alpha/gamma dual agonists endowed with anti-proliferative effects and mitochondrial activity” (Eur J Med Chem, 2017)
